Measured values as given in ChEMBL document CHEMBL1140574, “Design, synthesis, and antimalarial activity of structural chimeras of thiosemicarbazone and ferroquine analogues” (Bioorg Med Chem Lett, 2007).
pIC50: −log10 of the molar value. Calls of active or inactive are those of the source. The rule behind the calls is not given here.

Legend:
Falcipain 2 = target: T1, Falcipain 2 (Plasmodium falciparum, UniProt Q9N6S8); assay: Inhibition of Plasmodium falciparum W2 recombinant falcipain-2 activity
T1 sequence (Q9N6S8 whole entry): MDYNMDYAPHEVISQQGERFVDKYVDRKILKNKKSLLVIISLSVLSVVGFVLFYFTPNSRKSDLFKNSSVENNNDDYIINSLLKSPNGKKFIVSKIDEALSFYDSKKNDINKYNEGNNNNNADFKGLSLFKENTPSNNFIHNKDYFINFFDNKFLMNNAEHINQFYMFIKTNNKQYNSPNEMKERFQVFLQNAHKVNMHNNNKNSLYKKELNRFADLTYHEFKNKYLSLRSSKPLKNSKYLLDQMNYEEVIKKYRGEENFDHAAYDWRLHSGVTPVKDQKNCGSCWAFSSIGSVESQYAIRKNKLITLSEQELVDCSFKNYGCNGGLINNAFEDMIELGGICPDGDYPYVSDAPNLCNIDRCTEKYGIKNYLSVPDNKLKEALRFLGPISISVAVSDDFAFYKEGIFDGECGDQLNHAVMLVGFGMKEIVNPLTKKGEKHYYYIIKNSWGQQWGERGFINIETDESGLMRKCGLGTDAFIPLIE

Plasmodium falciparum [1] = assay: Antimalarial activity against chloroquine-sensitive Plasmodium falciparum 3D7; type: functional, organism-based
Method in brief: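 Parasites kept in RPMI 1640 with 10% human serum, 25 mM Hepes, 25 mM NaHCO3, in A-positive human erythrocytes at 37 °C (10% O2, 5% CO2, 85% N2, 95% humidity). Twofold serial dilutions, final 0.01 to 200 µM, in 1% DMSO/RPMI; 42 h incubation. [3H]hypoxanthine uptake measured by scintillation after freeze-thaw lysis and filter harvest; IC50 by nonlinear regression of log-dose/response curves.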

Plasmodium falciparum [2] = assay: Antimalarial activity against chloroquine-resistant Plasmodium falciparum Bre1; type: functional, organism-based
Method in brief: (§1)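 Parasites cultured in A-positive human erythrocytes in RPMI 1640 with 10% human serum, 25 mM Hepes, 25 mM NaHCO3, 37 °C, 10% O2/5% CO2/85% N2. Compounds dissolved in DMSO 1% in RPMI, twofold serial dilutions, final […]; 42 h incubation; [3H]hypoxanthine uptake read by scintillation after freeze-thaw lysis; IC50 by nonlinear regression of log-dose/response curves.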

Plasmodium falciparum [3] = assay: Antimalarial activity against chloroquine-resistant Plasmodium falciparum FCR3; type: functional, organism-based; method in brief: as §1
Plasmodium falciparum [4] = assay: Antimalarial activity against chloroquine-resistant Plasmodium falciparum W2; type: functional, organism-based; method in brief: as §1
Plasmodium falciparum [5] = assay: Antimalarial activity against Plasmodium falciparum W2 as food vacuole abnormality; type: functional, organism-based

| Compound | pIC50 (Falcipain 2) | IC90 (Plasmodium falciparum [1]) [nM] | IC90 (Plasmodium falciparum [2]) [nM] | IC90 (Plasmodium falciparum [3]) [nM] | IC90 (Plasmodium falciparum [4]) [nM] | Activity (Plasmodium falciparum [5]) |
| --- | --- | --- | --- | --- | --- | --- |
| C/C(=N\NC(=S)NCCCNc1ccnc2cc(Cl)ccc12)c1ccc(Cl)c(Cl)c1 | < 4.70 | 1400 |  |  |  |  |
| CCN(CC)CCCC(C)Nc1ccnc2cc(Cl)ccc12 (stereo not drawn) [CHLOROQUINE] |  | 41.7 | 722 | 1180 | 992 |  |
| C/C(=N\NC(=S)NCCNc1ccnc2cc(Cl)ccc12)c1ccc(Cl)c(Cl)c1 | 5.35 | 2400 |  |  |  | Active |
| C/C(=N\NC(=S)NCCNc1ccnc2cc(Cl)ccc12)c1ccc(Br)cc1 | 4.89 | 26300 |  |  |  |  |
| C/C(=N\NC(=S)NCCCNc1ccnc2cc(Cl)ccc12)c1ccc(Br)cc1 | < 4.70 | 25800 |  |  |  |  |
